The record followed here is ChEMBL document CHEMBL3608276, “Phenolic Compounds from the Leaves and Twigs of Osteomeles schwerinae That Inhibit Rat Lens Aldose Reductase and Vessel Dilation in Zebrafish Larvae” (J Nat Prod, 2015).

A value given as a limit tells only on which side of the number the result lay.

The target in series [1] is Aldo-keto reductase family 1 member B1 (Rattus norvegicus, UniProt P07943). The experiment in a line: Inhibition of Sprague-Dawley rat lense aldose reductase using DL-glyceraldehyde as substrate by spectrofluorometric analysis. In outline:
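Crude enzyme from lenses of 8-week-old Sprague–Dawley rats (100–150 g), homogenized in 135 mM Na,K-phosphate pH 7.0 with 0.5 mM PMSF and 10 mM 2-mercaptoethanol; 100000g supernatant used. Reaction in 135 mM phosphate pH 7.0, 100 mM Li2SO4, 0.03 mM NADPH, 1 mM DL-glyceraldehyde at 37 °C, NADPH-started, HCl-stopped. NADP converted with NaOH/imidazole at 60 °C 10 min; fluorescence ex 360/em 460 nm. IC50 from log-concentration regression of remaining activity; 100 μM cutoff.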

The species named for series [2] is Danio rerio. The series is described as follows: Reduction of high glucose-induced dilation of hyaloid-retinal vessels in flk:EGFP transgenic zebrafish embryo at 20 uM treated for day 3 to 6 postfertilization measured on day 6 by stereomicroscopic analysis relative to control. Type of series: functional. More on the design: scale not given: the % may be the effect or the level left. In outline:
(§1)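 flk:EGFP embryos, five per well at 3 dpf in egg water with 130 mM glucose, exposed to compound 3–6 dpf. Fixed in 4% paraformaldehyde at 6 dpf, lenses with vessels isolated by 3% trypsin (0.2 M Tris-HCl pH 7.8) 80 min at 37 °C. Hyaloid vessel diameter near the optic disc measured three times per lens, 10 larvae per group, triplicate; mean ± SEM, ANOVA/Dunnett versus high-glucose group.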

The species named for series [3] is Danio rerio. The experiment in a line: Toxicity in zebrafish embryo up to 20 uM. The format is organism-based. Particulars: in vivo.
The species named for series [4] is Danio rerio. The series is described as follows: Reduction of high glucose-induced dilation of hyaloid-retinal vessel in flk:EGFP transgenic zebrafish embryo at 10 uM treated for day 3 to 6 postfertilization measured on day 6 by stereomicroscopic analysis relative to control. The format is functional. More on the design: scale not given: the % may be the effect or the level left. In outline:
as §1

Take `COc1cc([C@H]2O[C@H](c3cc(OC)c(O)c(OC)c3)[C@@H](CO[C@@H]3O[C@@H](C)[C@H](O)[C@@H](O)[C@H]3O)[C@@H]2CO)cc(OC)c1O`: in series [1], the IC50 is above 100 µM.

In the case of `COc1cc(O)cc(-c2ccc(O)c(O)c2)c1`, the Activity in the series listed under Danio rerio [2] is 99%; in the series listed under Danio rerio [3], “Non-toxic”; in the series listed under Danio rerio [4] it was 95%. For the same molecule, in series [1], it took 13.8 µM to reach half-maximal inhibition (IC50).

For `O=C(O)CC1(CC(=O)O)CCCC1`, in series [1], the midpoint of inhibition, the IC50, lay at 28.7 µM.

Regarding `COc1cc([C@H]2O[C@H](c3cc(OC)c(O)c(OC)c3)[C@@H](CO)[C@@H]2CO)cc(OC)c1O` [HUAZHONGILEXIN], the IC50 in series [1] is above 100 µM.

For the molecule `COc1cc(O[C@@H]2O[C@H](CO)[C@@H](O)[C@H](O)[C@H]2O)cc(-c2ccc(O)c(O)c2)c1`, the IC50 in series [1] came to 5.6 µM. Moreover, the Activity result in the series listed under Danio rerio [3] is “Non-toxic”.

`COc1cc(OC)cc(-c2ccc(O)c(O[C@@H]3O[C@H](CO)[C@@H](O)[C@H](O)[C@H]3O)c2)c1` came in with an IC50 in series [1] of 3.8 µM. Further, the Activity entry in the series filed under Danio rerio [3] is listed as “Non-toxic”.

In general, IC50 refers to the concentration at which inhibition is half-maximal.
